Data published in ChEMBL document CHEMBL3603780, “Discovery of thieno[3,2-c]pyridin-4-amines as novel Bruton's tyrosine kinase (BTK) inhibitors” (Bioorg Med Chem, 2015).
Values belong to the compound of their own block, whether it stands above or below them.

Columns and labels:
[1] = target: Tyrosine-protein kinase BTK (Homo sapiens, UniProt Q06187); assay: Inhibition of human recombinant BTK incubated for 5 mins by HTRF kinase assay
[2] = target: Hepatocyte growth factor receptor (Homo sapiens, UniProt P08581); assay: Inhibition of c-MET (unknown origin) using poly (Glu-Tyr, 4:1) substrate incubated for 60 mins by ELISA method
Method in brief: (§1)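 ELISA on wells precoated overnight at 37 °C with 0.2 mg/mL poly(Glu-Tyr, 4:1). Kinase and 0.01 mmol/L ATP in reaction medium, plus inhibitor at various concentrations in 1% DMSO, were reacted for 60 min at 37 °C. Anti-phosphotyrosine antibody and HRP anti-mouse IgG followed, with TMB read-out stopped by 2 M H2SO4 and OD at 450 nm. IC50 came from regression of concentration/inhibition data.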

[3] = Half life in Sprague-Dawley rat at 2.5 mg/kg, iv by LC-MS/MS method; type: ADME, organism-based; conditions: in vivo
Method in brief: (§2)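 Male SD rats, 3 per route (180-240 g), dosed 2.5 mg/kg iv or 10 mg/kg po at 5 mL/kg. Blood was sampled from 2 min to 24 h, centrifuged at 4000 rpm for 5 min at 4 °C and protein-precipitated. Plasma was quantified by LC/MS/MS in SRM mode with an internal standard. PK parameters came from noncompartmental analysis.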

[4] = Clearance in Sprague-Dawley rat at 2.5 mg/kg, iv by LC-MS/MS method; type: ADME, organism-based; conditions: in vivo; method in brief: as §2
[5] = AUC (0 to t) in Sprague-Dawley rat at 10 mg/kg, po by LC-MS/MS method; type: ADME, organism-based; conditions: in vivo; method in brief: as §2
[6] = Apparent volume of distribution in Sprague-Dawley rat at 2.5 mg/kg, iv by LC-MS/MS method; type: ADME, organism-based; conditions: in vivo, read-out: Vz; method in brief: as §2
[7] = target: Vascular endothelial growth factor receptor 2 (Homo sapiens, UniProt P35968); assay: Inhibition of KDR (unknown origin) using poly (Glu-Tyr, 4:1) substrate incubated for 60 mins by ELISA method; method in brief: as §1
[8] = Oral bioavailability in Sprague-Dawley rat at 10 mg/kg by LC-MS/MS method; type: ADME, organism-based; conditions: in vivo; method in brief: as §2
[9] = target: T1, Tyrosine-protein kinase JAK3 (Homo sapiens, UniProt P52333); assay: Inhibition of JAK3 (unknown origin) using poly (Glu-Tyr, 4:1) substrate incubated for 60 mins by ELISA method; method in brief: as §1
T1 sequence (P52333 whole entry): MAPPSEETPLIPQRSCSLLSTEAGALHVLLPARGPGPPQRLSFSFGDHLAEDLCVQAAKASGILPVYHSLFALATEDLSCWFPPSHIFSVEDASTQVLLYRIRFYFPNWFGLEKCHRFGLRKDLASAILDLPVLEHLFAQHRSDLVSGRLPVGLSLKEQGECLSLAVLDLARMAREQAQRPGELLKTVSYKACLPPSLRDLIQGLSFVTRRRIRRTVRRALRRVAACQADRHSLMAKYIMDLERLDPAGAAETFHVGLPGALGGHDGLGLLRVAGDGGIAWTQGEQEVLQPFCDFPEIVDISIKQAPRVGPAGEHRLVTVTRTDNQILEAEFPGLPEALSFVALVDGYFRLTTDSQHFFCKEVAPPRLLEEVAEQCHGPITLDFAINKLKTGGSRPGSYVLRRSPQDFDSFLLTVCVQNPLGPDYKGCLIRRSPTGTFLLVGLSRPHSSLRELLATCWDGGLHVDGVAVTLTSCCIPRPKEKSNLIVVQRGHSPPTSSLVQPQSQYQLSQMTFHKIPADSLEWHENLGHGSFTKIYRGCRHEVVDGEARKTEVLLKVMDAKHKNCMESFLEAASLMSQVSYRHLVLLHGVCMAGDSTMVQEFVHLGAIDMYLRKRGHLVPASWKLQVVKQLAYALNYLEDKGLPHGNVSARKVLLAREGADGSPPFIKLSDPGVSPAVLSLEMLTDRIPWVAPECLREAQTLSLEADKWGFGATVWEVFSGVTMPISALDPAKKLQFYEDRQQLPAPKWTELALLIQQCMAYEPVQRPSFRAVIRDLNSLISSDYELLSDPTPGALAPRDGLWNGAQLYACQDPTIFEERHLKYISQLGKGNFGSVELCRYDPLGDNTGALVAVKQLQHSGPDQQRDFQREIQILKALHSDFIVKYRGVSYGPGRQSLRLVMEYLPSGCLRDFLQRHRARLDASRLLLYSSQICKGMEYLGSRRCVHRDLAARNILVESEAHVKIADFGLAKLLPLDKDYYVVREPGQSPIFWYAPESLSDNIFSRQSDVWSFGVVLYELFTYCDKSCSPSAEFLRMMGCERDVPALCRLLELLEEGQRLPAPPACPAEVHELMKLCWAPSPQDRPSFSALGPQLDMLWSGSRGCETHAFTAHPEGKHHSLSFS

[10] = Tmax in Sprague-Dawley rat at 2.5 mg/kg, iv by LC-MS/MS method; type: ADME, organism-based; conditions: in vivo; method in brief: as §2
[11] = Clearance in Sprague-Dawley rat at 10 mg/kg, po by LC-MS/MS method; type: ADME, organism-based; conditions: in vivo; method in brief: as §2
[12] = target: Tyrosine-protein kinase JAK2 (Homo sapiens, UniProt O60674); assay: Inhibition of JAK2 (unknown origin) using poly (Glu-Tyr, 4:1) substrate incubated for 60 mins by ELISA method; method in brief: as §1
[13] = Mean residence time in Sprague-Dawley rat at 10 mg/kg, po by LC-MS/MS method; type: ADME, organism-based; conditions: in vivo; method in brief: as §2
[14] = AUC (0 to t) in Sprague-Dawley rat at 2.5 mg/kg, iv by LC-MS/MS method; type: ADME, organism-based; conditions: in vivo; method in brief: as §2
Rattus norvegicus = assay: Apparent volume of distribution in Sprague-Dawley rat at 10 mg/kg, po by LC-MS/MS method; type: ADME, organism-based; conditions: in vivo; method in brief: as §2
[15] = Cmax in Sprague-Dawley rat at 2.5 mg/kg, iv by LC-MS/MS method; type: ADME, organism-based; parameters: dose 2.5 mg/kg, route intravenous; conditions: in vivo; method in brief: as §2
[16] = Tmax in Sprague-Dawley rat at 10 mg/kg, po by LC-MS/MS method; type: ADME, organism-based; conditions: in vivo; method in brief: as §2
[17] = Mean residence time in Sprague-Dawley rat at 2.5 mg/kg, iv by LC-MS/MS method; type: ADME, organism-based; conditions: in vivo; method in brief: as §2
[18] = Cmax in Sprague-Dawley rat at 10 mg/kg, po by LC-MS/MS method; type: ADME, organism-based; parameters: dose 10 mg/kg, route oral; conditions: in vivo; method in brief: as §2
[19] = Half life in Sprague-Dawley rat at 10 mg/kg, po by LC-MS/MS method; type: ADME, organism-based; conditions: in vivo; method in brief: as §2

Tyrosine-protein kinase BTK, sequence (Q06187 whole entry): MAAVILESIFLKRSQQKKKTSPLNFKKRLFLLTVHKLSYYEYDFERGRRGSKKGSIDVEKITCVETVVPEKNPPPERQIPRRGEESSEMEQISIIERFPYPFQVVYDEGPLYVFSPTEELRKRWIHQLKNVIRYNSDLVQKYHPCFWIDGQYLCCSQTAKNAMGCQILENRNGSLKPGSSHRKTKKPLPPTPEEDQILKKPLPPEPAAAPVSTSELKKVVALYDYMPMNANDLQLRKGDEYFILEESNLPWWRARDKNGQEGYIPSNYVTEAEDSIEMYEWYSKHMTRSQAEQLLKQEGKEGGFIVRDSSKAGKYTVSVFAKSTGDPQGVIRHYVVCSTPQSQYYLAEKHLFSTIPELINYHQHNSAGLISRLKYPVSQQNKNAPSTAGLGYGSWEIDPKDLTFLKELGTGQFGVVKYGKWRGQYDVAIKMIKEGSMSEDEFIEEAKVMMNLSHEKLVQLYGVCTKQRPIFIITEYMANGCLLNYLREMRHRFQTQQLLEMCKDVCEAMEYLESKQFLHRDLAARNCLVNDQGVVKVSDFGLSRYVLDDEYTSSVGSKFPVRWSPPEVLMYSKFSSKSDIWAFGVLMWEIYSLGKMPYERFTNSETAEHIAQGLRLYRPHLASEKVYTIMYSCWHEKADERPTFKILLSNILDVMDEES
Tyrosine-protein kinase JAK2, sequence (O60674 whole entry): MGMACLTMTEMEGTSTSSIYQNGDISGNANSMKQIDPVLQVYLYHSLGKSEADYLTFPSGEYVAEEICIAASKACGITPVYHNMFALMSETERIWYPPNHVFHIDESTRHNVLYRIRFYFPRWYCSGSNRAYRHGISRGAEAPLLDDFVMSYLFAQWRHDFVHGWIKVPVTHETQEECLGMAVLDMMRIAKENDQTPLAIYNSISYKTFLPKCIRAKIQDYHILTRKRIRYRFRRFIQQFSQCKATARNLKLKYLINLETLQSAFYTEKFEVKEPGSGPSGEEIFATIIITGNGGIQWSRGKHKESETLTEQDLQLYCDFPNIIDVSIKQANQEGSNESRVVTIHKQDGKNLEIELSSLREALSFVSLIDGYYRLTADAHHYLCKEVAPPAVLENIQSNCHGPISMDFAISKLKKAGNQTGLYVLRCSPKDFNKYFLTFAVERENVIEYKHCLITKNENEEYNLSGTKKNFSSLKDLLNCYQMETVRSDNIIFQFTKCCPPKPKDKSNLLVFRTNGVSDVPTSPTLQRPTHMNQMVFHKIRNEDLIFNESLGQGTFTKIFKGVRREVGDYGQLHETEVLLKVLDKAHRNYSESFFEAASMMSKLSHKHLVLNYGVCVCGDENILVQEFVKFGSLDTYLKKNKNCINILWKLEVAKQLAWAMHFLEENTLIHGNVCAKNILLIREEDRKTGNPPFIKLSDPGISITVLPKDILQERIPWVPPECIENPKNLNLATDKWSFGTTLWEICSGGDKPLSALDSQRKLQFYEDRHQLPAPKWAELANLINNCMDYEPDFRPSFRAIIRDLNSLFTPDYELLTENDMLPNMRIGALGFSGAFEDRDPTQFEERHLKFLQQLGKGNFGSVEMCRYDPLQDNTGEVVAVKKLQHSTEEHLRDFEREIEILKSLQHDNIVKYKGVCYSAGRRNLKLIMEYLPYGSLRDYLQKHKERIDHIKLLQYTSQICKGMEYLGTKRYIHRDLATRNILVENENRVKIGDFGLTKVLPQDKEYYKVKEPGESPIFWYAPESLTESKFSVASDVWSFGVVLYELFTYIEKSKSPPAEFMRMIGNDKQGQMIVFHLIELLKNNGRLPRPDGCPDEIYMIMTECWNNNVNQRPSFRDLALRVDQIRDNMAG
Hepatocyte growth factor receptor, sequence (P08581 whole entry): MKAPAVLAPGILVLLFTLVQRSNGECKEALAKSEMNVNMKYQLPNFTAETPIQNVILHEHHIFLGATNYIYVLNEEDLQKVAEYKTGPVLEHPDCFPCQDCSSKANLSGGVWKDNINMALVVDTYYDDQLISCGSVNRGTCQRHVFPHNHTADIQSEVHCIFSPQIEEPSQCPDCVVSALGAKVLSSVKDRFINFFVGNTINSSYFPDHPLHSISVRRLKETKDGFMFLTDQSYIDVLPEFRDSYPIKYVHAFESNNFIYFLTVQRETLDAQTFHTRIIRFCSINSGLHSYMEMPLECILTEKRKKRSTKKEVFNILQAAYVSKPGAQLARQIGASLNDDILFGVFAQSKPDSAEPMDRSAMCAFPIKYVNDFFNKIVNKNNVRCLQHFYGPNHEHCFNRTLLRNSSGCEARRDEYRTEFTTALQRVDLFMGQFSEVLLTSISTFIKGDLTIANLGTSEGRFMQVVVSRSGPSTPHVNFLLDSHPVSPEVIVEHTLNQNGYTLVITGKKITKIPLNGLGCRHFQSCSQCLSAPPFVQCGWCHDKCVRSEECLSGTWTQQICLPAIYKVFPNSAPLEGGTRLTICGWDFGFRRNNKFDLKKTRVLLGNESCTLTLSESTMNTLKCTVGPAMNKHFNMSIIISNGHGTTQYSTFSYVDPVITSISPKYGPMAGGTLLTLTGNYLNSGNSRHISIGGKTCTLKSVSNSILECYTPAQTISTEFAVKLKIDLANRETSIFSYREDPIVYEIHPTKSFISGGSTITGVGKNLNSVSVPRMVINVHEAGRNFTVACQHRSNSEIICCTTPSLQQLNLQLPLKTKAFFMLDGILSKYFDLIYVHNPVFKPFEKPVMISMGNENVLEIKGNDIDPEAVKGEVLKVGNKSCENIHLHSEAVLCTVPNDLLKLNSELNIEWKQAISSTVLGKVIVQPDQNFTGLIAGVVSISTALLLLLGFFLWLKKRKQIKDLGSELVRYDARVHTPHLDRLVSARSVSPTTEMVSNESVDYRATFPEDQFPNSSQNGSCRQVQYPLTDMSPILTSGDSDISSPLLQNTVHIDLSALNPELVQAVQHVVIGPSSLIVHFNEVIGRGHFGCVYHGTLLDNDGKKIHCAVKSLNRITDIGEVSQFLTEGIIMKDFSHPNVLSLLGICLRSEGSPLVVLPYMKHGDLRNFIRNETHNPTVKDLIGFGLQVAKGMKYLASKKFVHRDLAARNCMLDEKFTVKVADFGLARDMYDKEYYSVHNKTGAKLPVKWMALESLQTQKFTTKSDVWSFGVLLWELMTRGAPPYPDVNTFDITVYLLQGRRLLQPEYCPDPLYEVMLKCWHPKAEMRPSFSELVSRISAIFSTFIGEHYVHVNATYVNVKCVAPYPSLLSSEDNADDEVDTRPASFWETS
Vascular endothelial growth factor receptor 2, sequence (P35968 whole entry): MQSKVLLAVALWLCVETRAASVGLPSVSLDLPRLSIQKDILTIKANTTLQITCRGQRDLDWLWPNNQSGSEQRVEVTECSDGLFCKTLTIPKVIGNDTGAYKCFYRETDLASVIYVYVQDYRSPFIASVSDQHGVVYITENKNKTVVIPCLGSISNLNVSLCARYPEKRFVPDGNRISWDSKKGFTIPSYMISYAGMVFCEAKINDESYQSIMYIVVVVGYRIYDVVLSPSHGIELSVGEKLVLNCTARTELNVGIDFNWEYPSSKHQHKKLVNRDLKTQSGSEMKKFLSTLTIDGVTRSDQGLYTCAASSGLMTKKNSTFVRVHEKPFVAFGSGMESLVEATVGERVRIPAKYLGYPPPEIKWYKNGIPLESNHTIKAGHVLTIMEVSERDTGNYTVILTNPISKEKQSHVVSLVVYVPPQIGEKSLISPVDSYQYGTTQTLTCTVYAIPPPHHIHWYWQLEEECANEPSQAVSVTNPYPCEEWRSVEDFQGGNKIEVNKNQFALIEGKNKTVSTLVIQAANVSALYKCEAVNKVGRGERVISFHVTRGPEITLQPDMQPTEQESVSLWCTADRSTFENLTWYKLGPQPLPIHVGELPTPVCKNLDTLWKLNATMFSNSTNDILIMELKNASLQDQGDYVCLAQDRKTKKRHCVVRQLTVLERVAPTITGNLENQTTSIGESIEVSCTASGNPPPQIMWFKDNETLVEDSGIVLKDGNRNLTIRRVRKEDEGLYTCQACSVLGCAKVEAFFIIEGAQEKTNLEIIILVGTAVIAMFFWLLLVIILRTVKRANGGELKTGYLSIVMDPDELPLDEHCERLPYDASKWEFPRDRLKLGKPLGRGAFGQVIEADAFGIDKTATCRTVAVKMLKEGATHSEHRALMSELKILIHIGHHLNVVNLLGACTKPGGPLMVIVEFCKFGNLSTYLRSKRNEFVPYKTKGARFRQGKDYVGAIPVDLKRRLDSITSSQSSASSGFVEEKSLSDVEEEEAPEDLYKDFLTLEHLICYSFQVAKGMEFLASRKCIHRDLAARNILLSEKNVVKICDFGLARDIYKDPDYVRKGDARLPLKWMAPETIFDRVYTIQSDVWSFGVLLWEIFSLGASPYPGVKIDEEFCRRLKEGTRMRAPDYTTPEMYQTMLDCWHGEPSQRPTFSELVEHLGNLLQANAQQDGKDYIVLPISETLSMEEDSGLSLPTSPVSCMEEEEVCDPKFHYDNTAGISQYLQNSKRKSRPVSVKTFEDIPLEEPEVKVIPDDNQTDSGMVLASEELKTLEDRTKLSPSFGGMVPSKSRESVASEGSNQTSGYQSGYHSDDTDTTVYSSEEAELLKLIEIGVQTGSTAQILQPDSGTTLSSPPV

Structure (SMILES): Nc1ncc(C2CC2)c2scc(-c3ccc(Oc4ccccc4)cc3)c12
IC50 [1]: > 10000 nM

Structure (SMILES): Nc1ncc(-c2ccccc2)c2scc(-c3ccc(Oc4ccccc4)cc3)c12
IC50 [1]: > 10000 nM

Structure (SMILES): Nc1ncc(-c2ccncc2)c2scc(-c3ccc(Oc4ccccc4)cc3)c12
IC50 [1]: 1950 nM

Structure (SMILES): Nc1ncc(-c2cn[nH]c2)c2scc(-c3ccc(Oc4ccccc4)cc3)c12
IC50 [1]: 1050 nM

Structure (SMILES): Nc1ncc(-c2ccc(Oc3ccccc3)cc2)c2scc(-c3ccc(Oc4ccccc4)cc3)c12
IC50 [1]: > 10000 nM

Structure (SMILES): CCCCc1cnc(N)c2c(-c3ccc(Oc4ccccc4)cc3)csc12
IC50 [1]: > 10000 nM

Structure (SMILES): Nc1ncc(-c2ccc(N3CCOCC3)cc2)c2scc(-c3ccc(Oc4ccccc4)cc3)c12
IC50 [1]: 2300 nM

Structure (SMILES): Nc1ncc(-c2ccco2)c2scc(-c3ccc(Oc4ccccc4)cc3)c12
IC50 [1]: 767 nM

Structure (SMILES): COc1ccc2cc(-c3cnc(N)c4c(-c5ccc(Oc6ccccc6)cc5)csc34)ccc2c1
IC50 [1]: > 10000 nM

Structure (SMILES): Nc1ncc(-c2cnn(Cc3ccccc3)c2)c2scc(-c3ccc(Oc4ccccc4)cc3)c12
IC50 [1]: 699 nM

Compounds with a lower IC50 [1], results first:

IC50 [1]: 387 nM
Structure (SMILES): CCCCn1cc(-c2cnc(N)c3c(-c4ccc(Oc5ccccc5)cc4)csc23)cn1

IC50 [1]: 176 nM
Structure (SMILES): CCn1cc(-c2cnc(N)c3c(-c4ccc(Oc5ccccc5)cc4)csc23)cn1

IC50 [1]: 528 nM
Structure (SMILES): CN(C)S(=O)(=O)n1cc(-c2cnc(N)c3c(-c4ccc(Oc5ccccc5)cc4)csc23)cn1

IC50 [2]: > 10000 nM | half-life [3]: 21.6 min | clearance [4]: 28.6 mL/min/kg | AUC(0-t) [5]: 1370 ng·h/mL | Vd [6]: 0.9 L/kg | IC50 [7]: 284 nM | bioavailability [8]: 23.4% | IC50 [9]: > 10000 nM | Tmax [10]: 6.6 min | CL/F [11]: 145 mL/min/kg | IC50 [12]: > 10000 nM | MRT [13]: 88.8 min | AUC(0-t) [14]: 1460 ng·h/mL | Vz (Rattus norvegicus): 13.3206 L/kg | IC50 [1]: 12.8 nM | Cmax [15]: 2550 ng/mL | Tmax [16]: 40.2 min | MRT [17]: 25.8 min | Cmax [18]: 856 ng/mL | half-life [19]: 60.6 min
Structure (SMILES): CNC(=O)Cn1cc(-c2cnc(N)c3c(-c4ccc(Oc5ccccc5)cc4)csc23)cn1

IC50 [1]: 291 nM
Structure (SMILES): CNC(=O)Cn1cc(-c2cnc(N)c3c(-c4cccc(C(=O)Nc5ccccc5)c4)csc23)cn1

IC50 [1]: 137 nM
Structure (SMILES): CNC(=O)Cn1cc(-c2cnc(N)c3c(-c4ccc(C(=O)Nc5ccccc5)cc4)csc23)cn1

IC50 [1]: 454 nM
Structure (SMILES): CC(=O)n1cc(-c2cnc(N)c3c(-c4ccc(Oc5ccccc5)cc4)csc23)cn1

IC50 [1]: 421 nM
Structure (SMILES): Cn1cc(-c2cnc(N)c3c(-c4ccc(NC(=O)c5cccc(Cl)c5)cc4)csc23)cn1

IC50 [1]: 280 nM
Structure (SMILES): COCCCn1cc(-c2cnc(N)c3c(-c4ccc(Oc5ccccc5)cc4)csc23)cn1

IC50 [1]: 409 nM
Structure (SMILES): CNC(=O)Cn1cc(-c2cnc(N)c3c(-c4ccc(NC(=O)c5cccc(Cl)c5)cc4)csc23)cn1

IC50 [2]: > 10000 nM | IC50 [7]: 343 nM | IC50 [9]: > 10000 nM | IC50 [12]: > 10000 nM | IC50 [1]: 107 nM
Structure (SMILES): Cn1cc(-c2cnc(N)c3c(-c4ccc(Oc5ccccc5)cc4)csc23)cn1
